Where two headings read alike, the source gives them in different places.

Assay [1] deals with r5-HT1.0. Put plainly: Dose-response of sensor fluorescence change. Particulars: read-out: EC50 values. It is filed as cell-based, cultured rat cortical neurons.
In a further assay the test system is g5-HT2m. Particulars: read-out: EC50 values.
For assay [2], the system named is r5-HT1.0. As to the kind of experiment: Dose-response of sensor fluorescence change. It is filed as cell-based, HEK293T cells. Particulars: n = 3.
For assay [3], the system named is g5-HT3.0. Put plainly: Dose-response of sensor fluorescence change. It is filed as cell-based, HEK293T cells. Particulars: n = 3.
The test system of assay [4] is g5-HT3.0. Put plainly: Dose-response of sensor fluorescence change. The class given is cell-based, cultured rat cortical neurons. Particulars: read-out: EC50 values.
The next assay concerns g5-HT2h. Particulars: read-out: EC50 values.
Assay [5] relates to 5-HT release in mouse dorsal cortex. As to the kind of experiment: Mesoscopic imaging of optogenetically evoked cortical 5-HT release. It is filed as in vivo, mice. Particulars: fluoxetine 20 mg/kg i.p., GBR 12909 10 mg/kg i.p. The method, boiled down:
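In Sert-Cre mice, 300 nl AAV9-EF1a-DIO-ChrimsonR was injected into the DRN (AP −6.1, ML 0, depth 3 mm, 32° AP angle), with an optical fiber 0.2 mm above the site. Mice recovered ≥7 d and were habituated head-fixed over >3 d.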

Assay [6] concerns g5-HT3.0. Put plainly: Pharmacological specificity of g5-HT3.0 in HEK293T cells. Particulars: compounds 10 μM except RS 100 μM. The class given is cell-based.
The test system of assay [7] is r5-HT1.0. Put plainly: Pharmacological specificity of r5-HT1.0 in HEK293T cells. Particulars: compounds 10 μM except RS 100 μM. It is filed as cell-based.
The next assay relates to β-arrestin pathway. Put plainly: Tango assay. It is filed as cell-based. Particulars: HTLA cells, 5-HT 0.01 nM to 100 μM.
For the next assay, the system named is GPCR-mediated Gs pathway. Put plainly: Luciferase complementation assay. It is filed as cell-based. Particulars: HEK293T cells, 5-HT 0.01 nM to 1 mM.

Take `NCCc1c[nH]c2ccc(O)cc12` [5-HT, serotonin (5-hydroxytryptamine)]: the EC50 in the assay on r5-HT1.0 [1] was 600 nM; with g5-HT2m, 2400 nM; in the assay on r5-HT1.0 [2] it was approximately 790 nM; with g5-HT3.0 [3], approximately 150 nM; with g5-HT3.0 [4], 80 nM; in the assay with g5-HT2h it was 70 nM.

As to `Fc1ccc(C(OCCN2CCN(CCCc3ccccc3)CC2)c2ccc(F)cc2)cc1` [GBR 12909], the “baseline 5-HT levels (g5-HT3.0 signal)” value in [5] is listed as “no effect”.

With `COc1cc(N)c(Cl)cc1C(=O)OCCCN1CCCCC1` [RS 23597-190], the “block of 5-HT induced response of g5-HT3.0” value in the assay with g5-HT3.0 [6] is reported as “blocked”. In addition, the “block of 5-HT induced response of r5-HT1.0” value in the assay with r5-HT1.0 [7] is recorded as “blocked”.

Turning to `CNCCC(Oc1ccc(C(F)(F)F)cc1)c1ccccc1` (stereo not drawn) [fluoxetine], the “baseline 5-HT levels (g5-HT3.0 signal)” value in [5] was “gradual increase”.

Regarding “wild-type 5-HTR4: wild-type 5-HTR4 receptor”, the “downstream coupling, β-arrestin pathway” value with β-arrestin pathway is “high basal activity and robust, dose-dependent coupling”. Besides, the “downstream coupling, Gs pathway” value with GPCR-mediated Gs pathway was “high basal activity and robust, dose-dependent coupling”.

A word on the EC50: it is the concentration at which the effect is half-maximal.

Values taken from article PMC11377854 (Nature methods, 2024).
